Key:
Mus musculus [1] = experiment: Anticonvulsant activity in CF1 albino mouse assessed as protection against scMet-induced seizures at 50 mg/kg, ip after 0.5 hrs; assay type: functional, organism-based; design: dose 50 mg/kg
In short: (§1)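 Adult male CF no. 1 albino mice (18-25 g) dosed intraperitoneally with compound suspended in 0.5% methylcellulose (0.01 mL/g). Convulsant challenge given subcutaneously as a 0.85% pentylenetetrazol solution in 0.9% saline. Read-out is animals protected over animals tested, with neurotoxicity scored in parallel.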

Mus musculus [2] = experiment: Anticonvulsant activity in CF1 albino mouse assessed as protection against maximal electroshock-induced seizures at 50 mg/kg, ip after 0.5 hrs; assay type: functional, organism-based; design: dose 50 mg/kg
In short: (§2)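 Adult male CF no. 1 albino mice (18-25 g). Test compound suspended in 0.5% methylcellulose and given intraperitoneally at 0.01 mL/g body weight. Maximal electroshock challenge at the stated time. Read-out is the number of animals protected over the number tested; neurotoxicity is scored in parallel.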

Mus musculus [3] = experiment: Anticonvulsant activity in CF1 albino mouse assessed as protection against scMet-induced seizures at 450 mg/kg, ip after 0.5 hrs; assay type: functional, organism-based; design: dose 450 mg/kg; in short: as §1
Mus musculus [4] = experiment: Anticonvulsant activity in CF1 albino mouse assessed as protection against maximal electroshock-induced seizures at 50 mg/kg, ip after 4 hrs; assay type: functional, organism-based; design: dose 50 mg/kg; in short: as §2
Mus musculus [5] = experiment: Neurotoxicity in CF1 albino mouse at 50 mg/kg, ip after 4 hrs; assay type: toxicity, organism-based; design: dose 50 mg/kg, route intraperitoneal; conditions: in vivo
In short: (§3)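 Male CF no. 1 albino mice (18-25 g) received a single ip dose as a suspension in 0.5% methylcellulose. The read-out was the number of animals showing neurotoxicity (minimal motor impairment) over the number tested.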

Mus musculus [6] = experiment: Neurotoxicity in CF1 albino mouse at 450 mg/kg, ip after 0.5 hrs; assay type: toxicity, organism-based; design: dose 450 mg/kg, route intraperitoneal; conditions: in vivo; in short: as §3
Mus musculus [7] = experiment: Anticonvulsant activity in CF1 albino mouse assessed as protection against scMet-induced seizures at 450 mg/kg, ip after 4 hrs; assay type: functional, organism-based; design: dose 450 mg/kg; in short: as §1
Mus musculus [8] = experiment: Anticonvulsant activity in CF1 albino mouse assessed as protection against maximal electroshock-induced seizures at 450 mg/kg, ip after 0.5 hrs; assay type: functional, organism-based; design: dose 450 mg/kg; in short: as §2
Mus musculus [9] = experiment: Anticonvulsant activity in CF1 albino mouse assessed as protection against maximal electroshock-induced seizures at 450 mg/kg, ip after 4 hrs; assay type: functional, organism-based; design: dose 450 mg/kg; in short: as §2
Mus musculus [10] = experiment: Anticonvulsant activity in CF1 albino mouse assessed as protection against maximal electroshock-induced seizures at 150 mg/kg, ip after 0.5 hrs; assay type: functional, organism-based; design: dose 150 mg/kg; in short: as §2
Mus musculus [11] = experiment: Anticonvulsant activity in CF1 albino mouse assessed as protection against scMet-induced seizures at 150 mg/kg, ip after 4 hrs; assay type: functional, organism-based; design: dose 150 mg/kg; in short: as §1
Mus musculus [12] = experiment: Neurotoxicity in CF1 albino mouse at 150 mg/kg, ip after 4 hrs; assay type: toxicity, organism-based; design: dose 150 mg/kg, route intraperitoneal; conditions: in vivo; in short: as §3
Mus musculus [13] = experiment: Anticonvulsant activity in CF1 albino mouse assessed as protection against scMet-induced seizures at 150 mg/kg, ip after 0.5 hrs; assay type: functional, organism-based; design: dose 150 mg/kg; in short: as §1
Mus musculus [14] = experiment: Anticonvulsant activity in CF1 albino mouse assessed as protection against maximal electroshock-induced seizures at 150 mg/kg, ip after 4 hrs; assay type: functional, organism-based; design: dose 150 mg/kg; in short: as §2
Mus musculus [15] = experiment: Anticonvulsant activity in CF1 albino mouse assessed as protection against scMet-induced seizures at 50 mg/kg, ip after 4 hrs; assay type: functional, organism-based; design: dose 50 mg/kg; in short: as §1
Rattus norvegicus = experiment: Anticonvulsant activity in po dosed albino Sprague-Dawley rat assessed as protection against scMet-induced seizures; assay type: functional
In short: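 Male Sprague-Dawley albino rats (100-150 g) were dosed orally in 0.5% methylcellulose and tested by MES or by sc pentylenetetrazol (2.82% in 0.9% saline). Doses were varied to give 3-4 points between 0% and 100% protection. ED50 and 95% confidence intervals came from probit analysis.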

Mus musculus [16] = experiment: Teratogenic effect in SWV mouse assessed as dead fetuses at 452 mg/kg, ip administered on morning of day 8 of gestation; assay type: toxicity, organism-based; design: dose 452 mg/kg, route intraperitoneal; conditions: in vivo
Mus musculus [17] = experiment: Teratogenic effect in SWV mouse assessed as resorptions at 452 mg/kg, ip administered on morning of day 8 of gestation; assay type: toxicity, organism-based; design: dose 452 mg/kg, route intraperitoneal; conditions: in vivo
In short: (§4)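 Inbred SWV mouse strain, highly susceptible to valproate-induced neural tube defects. Each pregnant dam received a single ip injection on gestation day 8.5. Test compounds spanned 1.8-4.2 mmol/kg, the reference drug was given as its sodium salt, and controls received 25% aqueous Cremophor EL. Groups were compared by Fisher's exact test (p < 0.05).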

Mus musculus [18] = experiment: Teratogenic effect in SWV mouse assessed as live fetuses at 600 mg/kg, ip administered on morning of day 8 of gestation; assay type: toxicity, organism-based; design: dose 600 mg/kg, route intraperitoneal; conditions: in vivo; in short: as §4
Mus musculus [19] = experiment: Teratogenic effect in SWV mouse assessed as live fetuses at 452 mg/kg, ip administered on morning of day 8 of gestation; assay type: toxicity, organism-based; design: dose 452 mg/kg, route intraperitoneal; conditions: in vivo; in short: as §4
Mus musculus [20] = experiment: Teratogenic effect in SWV mouse assessed as dead fetuses at 301 mg/kg, ip administered on morning of day 8 of gestation; assay type: toxicity, organism-based; design: dose 301 mg/kg, route intraperitoneal; conditions: in vivo
Mus musculus [21] = experiment: Teratogenic effect in SWV mouse assessed as number of implants at 301 mg/kg, ip administered on morning of day 8 of gestation; assay type: toxicity, organism-based; design: dose 301 mg/kg, route intraperitoneal; conditions: in vivo; in short: as §4
Mus musculus [22] = experiment: Teratogenic effect in SWV mouse assessed as dead fetuses at 600 mg/kg, ip administered on morning of day 8 of gestation; assay type: toxicity, organism-based; design: dose 600 mg/kg, route intraperitoneal; conditions: in vivo
Mus musculus [23] = experiment: Teratogenic effect in SWV mouse assessed as live fetuses at 301 mg/kg, ip administered on morning of day 8 of gestation; assay type: toxicity, organism-based; design: dose 301 mg/kg, route intraperitoneal; conditions: in vivo; in short: as §4
Mus musculus [24] = experiment: Teratogenic effect in SWV mouse assessed as number of implants at 600 mg/kg, ip administered on morning of day 8 of gestation; assay type: toxicity, organism-based; design: dose 600 mg/kg, route intraperitoneal; conditions: in vivo; in short: as §4
Mus musculus [25] = experiment: Teratogenic effect in SWV mouse assessed as number of litters at 301 mg/kg, ip administered on morning of day 8 of gestation; assay type: toxicity, organism-based; design: dose 301 mg/kg, route intraperitoneal; conditions: in vivo; in short: as §4
Mus musculus [26] = experiment: Teratogenic effect in VPA-induced SWV mouse assessed as fetuses with neural tube deffects at 301 mg/kg, ip administered on morning of day 8 of gestation; assay type: toxicity, organism-based; design: dose 301 mg/kg, route intraperitoneal; conditions: in vivo; in short: as §4
Mus musculus [27] = experiment: Anticonvulsant activity in ip dosed CF1 albino mouse assessed as protection against 44 mA-current-induced seizure by 6Hz psychomotor seizure test; assay type: functional
In short: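 In the 6 Hz psychomotor seizure test, male CF no. 1 albino mice (18-25 g) received the compound ip in 0.5% methylcellulose. Stimulation was at 32 or 44 mA. Doses were varied to give 3-4 points between 0% and 100% protection, and ED50 with 95% confidence interval came from probit analysis.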

Mus musculus [28] = experiment: Teratogenic effect in SWV mouse assessed as number of implants at 452 mg/kg, ip administered on morning of day 8 of gestation; assay type: toxicity, organism-based; design: dose 452 mg/kg, route intraperitoneal; conditions: in vivo; in short: as §4
Mus musculus [29] = experiment: Teratogenic effect in SWV mouse assessed as resorptions at 301 mg/kg, ip administered on morning of day 8 of gestation; assay type: toxicity, organism-based; design: dose 301 mg/kg, route intraperitoneal; conditions: in vivo; in short: as §4
Mus musculus [30] = experiment: Teratogenic effect in SWV mouse assessed as number of litters at 452 mg/kg, ip administered on morning of day 8 of gestation; assay type: toxicity, organism-based; design: dose 452 mg/kg, route intraperitoneal; conditions: in vivo; in short: as §4
Mus musculus [31] = experiment: Teratogenic effect in SWV mouse assessed as number of litters at 600 mg/kg, ip administered on morning of day 8 of gestation; assay type: toxicity, organism-based; design: dose 600 mg/kg, route intraperitoneal; conditions: in vivo; in short: as §4
Mus musculus [32] = experiment: Teratogenic effect in SWV mouse assessed as resorptions at 600 mg/kg, ip administered on morning of day 8 of gestation; assay type: toxicity, organism-based; design: dose 600 mg/kg, route intraperitoneal; conditions: in vivo; in short: as §4

CC1(C)C(C)(C)C1(Br)C(N)=O
Activity (Mus musculus [1]): Non-toxic | Activity (Mus musculus [2]): Non-toxic | Activity (Mus musculus [3]): Non-toxic | Activity (Mus musculus [4]): Non-toxic | Activity (Mus musculus [5]): Non-toxic | Activity (Mus musculus [6]): Toxic | Activity (Mus musculus [7]): Non-toxic | Activity (Mus musculus [8]): Non-toxic | Activity (Mus musculus [9]): Non-toxic | Activity (Mus musculus [10]): Non-toxic | Activity (Mus musculus [11]): Non-toxic | Activity (Mus musculus [12]): Non-toxic | Activity (Mus musculus [13]): Non-toxic | Activity (Mus musculus [14]): Non-toxic | Activity (Mus musculus [15]): Non-toxic

CCCC(CCC)C(=O)O [VALPROIC ACID]
ED50 (Rattus norvegicus): 646 mg/kg | Activity (Mus musculus [16]): 0.6% | Activity (Mus musculus [17]): 11.3% | Activity (Mus musculus [18]): 81.7% | Activity (Mus musculus [19]): 88.1% | Activity (Mus musculus [20]): 2.6% | Activity (Mus musculus [21]): 154 | Activity (Mus musculus [22]): 10.7% | Activity (Mus musculus [23]): 86.4% | Activity (Mus musculus [24]): 131 | Activity (Mus musculus [25]): 12 | Activity (Mus musculus [26]): 1.5% | ED50 (Mus musculus [27]): 310 mg/kg | Activity (Mus musculus [28]): 160 | Activity (Mus musculus [29]): 11% | Activity (Mus musculus [30]): 13 | Activity (Mus musculus [31]): 13 | Activity (Mus musculus [32]): 7.6%
